# Active and inactive are the calls of the source. The calls are words filed in the database; no cut-off is given here.
# What was measured:
# Enterococcus = test: Antibacterial activity against Vancomycin-resistant Enterococcus measured after overnight incubation by broth double-dilution method; format: functional
# How it was run: (§1)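 MIC by broth double-dilution in liquid Mueller-Hinton medium. Values are reported in µg/mL.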
# Staphylococcus aureus [1] = test: Bactericidal activity against methicillin-resistant Staphylococcus aureus S22 at 4 times MIC measured after 24 hrs by time kill analysis; format: functional
# Staphylococcus aureus [2] = test: Antibacterial activity against methicillin-resistant Staphylococcus aureus S22 using 1 10^6CFU/ml measured after overnight incubation by broth double-dilution method; format: functional
# Staphylococcus aureus [3] = test: Antibacterial activity against methicillin-resistant Staphylococcus aureus S17 measured after overnight incubation by broth double-dilution method; format: functional; how it was run: as §1
# Staphylococcus aureus [4] = test: Antibacterial activity against methicillin-resistant Staphylococcus aureus G6 measured after overnight incubation by broth double-dilution method; format: functional; how it was run: as §1
# Staphylococcus aureus [5] = test: Antibacterial activity against methicillin-resistant Staphylococcus aureus C1 measured after overnight incubation by broth double-dilution method; format: functional; how it was run: as §1
# Acinetobacter baumannii = test: Antibacterial activity against Acinetobacter baumannii ATCC 19606 measured after overnight incubation by broth double-dilution method; format: functional
# How it was run: (§2)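 MIC by broth double-dilution in Mueller-Hinton medium. Re-testing at the time-kill inoculum used 1×10^6 CFU/mL.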
# Staphylococcus aureus [6] = test: Antibacterial activity against methicillin-resistant Staphylococcus aureus NRS77 measured after overnight incubation by broth double-dilution method; format: functional; how it was run: as §1
# Staphylococcus aureus [7] = test: Antibacterial activity against methicillin-resistant Staphylococcus aureus C14 measured after overnight incubation by broth double-dilution method; format: functional; how it was run: as §1
# Enterococcus faecium = test: Antibacterial activity against Enterococcus faecium BM4105-RF measured after overnight incubation by broth double-dilution method; format: functional; how it was run: as §1
# [8] = test system: Staphylococcus epidermidis; test: Antibacterial activity against Staphylococcus epidermidis ATCC 35984 measured after overnight incubation by broth double-dilution method; format: functional; conditions: RP62A; how it was run: as §2
# Staphylococcus aureus [9] = test: Bacteriostatic activity against methicillin-resistant Staphylococcus aureus S22 at MIC measured up to 3 to 6 hrs by time kill analysis; format: functional
# [10] = Cytotoxicity against mouse RBCs assessed as hemolysis up to […] measured after 1 hr; format: toxicity, Erythrocyte; conditions: mouse red blood cells, read-out: Activity
# Staphylococcus aureus [11] = test: Antibacterial activity against methicillin-resistant Staphylococcus aureus ATCC 33591 measured after overnight incubation by broth double-dilution method; format: functional; how it was run: as §1
# Staphylococcus aureus [12] = test: Antibacterial activity against methicillin-resistant Staphylococcus aureus C16 measured after overnight incubation by broth double-dilution method; format: functional; how it was run: as §1
# Staphylococcus aureus [13] = test: Antibacterial activity against methicillin-sensitive Staphylococcus aureus ATCC 29213 measured after overnight incubation by broth double-dilution method; format: functional; how it was run: as §1
# Staphylococcus aureus [14] = test: Antibacterial activity against methicillin-resistant Staphylococcus aureus G12 measured after overnight incubation by broth double-dilution method; format: functional; how it was run: as §1
# [15] = test system: Staphylococcus epidermidis; test: Antibiofilm activity against Staphylococcus epidermidis ATCC 35984 assessed as reduction of biofilm at […] ug/ml measured after 24 hrs by crystal violet staining based method relative to control; format: functional, RP62A; set-up: scale not given: the % may be the effect or the level left
# Staphylococcus aureus [16] = test: Antibacterial activity against methicillin-resistant Staphylococcus aureus S22 measured after overnight incubation by broth double-dilution method; format: functional; how it was run: as §1
# Staphylococcus aureus [17] = test: Antibiofilm activity against methicillin-sensitive Staphylococcus aureus ATCC 6538 assessed as reduction in biofilm mass at 2 ug/ml measured after 24 hrs by crystal violet staining based method relative to control; format: functional; set-up: scale not given: the % may be the effect or the level left
# Staphylococcus aureus [18] = test: Antibacterial activity against methicillin-resistant Staphylococcus aureus S14 measured after overnight incubation by broth double-dilution method; format: functional; how it was run: as §1
# Klebsiella pneumoniae = test: Antibacterial activity against Klebsiella pneumoniae ATCC 27736 measured after overnight incubation by broth double-dilution method; format: functional; how it was run: as §1
# Enterobacter cloacae = test: Antibacterial activity against Enterobacter cloacae ATCC 13047 measured after overnight incubation by broth double-dilution method; format: functional; conditions: subsp. cloacae ATCC 13047; how it was run: as §1
# Staphylococcus aureus [19] = test: Antibacterial activity against methicillin-resistant Staphylococcus aureus USA600 measured after overnight incubation by broth double-dilution method; format: functional; how it was run: as §1
# Escherichia coli = test: Antibacterial activity against Escherichia coli MC1061 measured after overnight incubation by broth double-dilution method; format: functional; how it was run: as §1
# Staphylococcus aureus [20] = test: Antibacterial activity against methicillin-sensitive Staphylococcus aureus ATCC 6538 measured after overnight incubation by broth double-dilution method; format: functional; how it was run: as §1
# [21] = test system: Mycolicibacterium smegmatis; test: Antibacterial activity against Mycobacterium smegmatis MC2-155 measured after overnight incubation by broth double-dilution method; format: functional; conditions: str. MC2 155; how it was run: as §1
# Staphylococcus aureus [22] = test: Antibacterial activity against methicillin-resistant Staphylococcus aureus NRS51 measured after overnight incubation by broth double-dilution method; format: functional; how it was run: as §1
# Staphylococcus aureus [23] = test: Antibacterial activity against methicillin-resistant Staphylococcus aureus USA300 measured after overnight incubation by broth double-dilution method; format: functional; how it was run: as §1
# Pseudomonas aeruginosa = test: Antibacterial activity against Pseudomonas aeruginosa ATCC 27853 measured after overnight incubation by broth double-dilution method; format: functional; how it was run: as §2
# Staphylococcus aureus [24] = test: Antibacterial activity against methicillin-resistant Staphylococcus aureus BRS3 measured after overnight incubation by broth double-dilution method; format: functional; how it was run: as §1
# Staphylococcus aureus [25] = test: Antibacterial activity against methicillin-resistant Staphylococcus aureus NRS4 measured after overnight incubation by broth double-dilution method; format: functional; how it was run: as §1
# Enterococcus faecalis [26] = test: Antibacterial activity against Enterococcus faecalis ATCC 29212 measured after overnight incubation by broth double-dilution method; format: functional; how it was run: as §2
# [27] = test system: Staphylococcus epidermidis; test: Antibacterial activity against Staphylococcus epidermidis ATCC 12228 measured after overnight incubation by broth double-dilution method; format: functional; how it was run: as §2
# Listeria monocytogenes = test: Antibacterial activity against Listeria monocytogenes ATCC 19115 measured after overnight incubation by broth double-dilution method; format: functional; how it was run: as §2
# Staphylococcus aureus [28] = test: Antibiofilm activity against methicillin-sensitive Staphylococcus aureus ATCC 6538 assessed as reduction of biofilm at […] ug/ml measured after 24 hrs by crystal violet staining based method relative to untreated control; format: functional; set-up: scale not given: the % may be the effect or the level left
# Staphylococcus aureus [29] = test: Antibacterial activity against methicillin-resistant Staphylococcus aureus G1 measured after overnight incubation by broth double-dilution method; format: functional; how it was run: as §1
# Staphylococcus aureus [30] = test: Antibacterial activity against methicillin-resistant Staphylococcus aureus USA200 measured after overnight incubation by broth double-dilution method; format: functional; how it was run: as §1
# Staphylococcus aureus [31] = test: Antibacterial activity against methicillin-resistant Staphylococcus aureus USA100 measured after overnight incubation by broth double-dilution method; format: functional; how it was run: as §1
# Staphylococcus aureus [32] = test: Antibacterial activity against methicillin-sensitive Staphylococcus aureus ATCC 25923 measured after overnight incubation by broth double-dilution method; format: functional; how it was run: as §1
# Staphylococcus aureus [33] = test: Antibacterial activity against methicillin-resistant Staphylococcus aureus C7 measured after overnight incubation by broth double-dilution method; format: functional; how it was run: as §1
# Staphylococcus aureus [34] = test: Antibacterial activity against methicillin-resistant Staphylococcus aureus G14 measured after overnight incubation by broth double-dilution method; format: functional; how it was run: as §1
# Salmonella enterica = test: Antibacterial activity against Salmonella enterica ATCC 14028 measured after overnight incubation by broth double-dilution method; format: functional; how it was run: as §2
# Staphylococcus aureus [35] = test: Bacteriostatic activity against methicillin-resistant Staphylococcus aureus S22 at 0.5 times MIC measured up to 3 to 6 hrs by time kill analysis; format: functional
# Staphylococcus aureus [36] = test: Antibacterial activity against methicillin-resistant Staphylococcus aureus C19 measured after overnight incubation by broth double-dilution method; format: functional; how it was run: as §1
# Staphylococcus aureus [37] = test: Antibacterial activity against methicillin-resistant Staphylococcus aureus 1 measured after overnight incubation by broth double-dilution method; format: functional; how it was run: as §1
# Staphylococcus aureus [38] = test: Antibacterial activity against methicillin-resistant Staphylococcus aureus 2 measured after overnight incubation by broth double-dilution method; format: functional; how it was run: as §1
# [39] = Cytotoxicity against HEK293 cells assessed as cell death up to 10 ug/ml measured after 24 hrs by resazurin dye-based fluorescence analysis relative to untreated control; format: toxicity; conditions: human, hek293, 24 h
# Staphylococcus aureus [40] = test: Antibacterial activity against methicillin-resistant Staphylococcus aureus S24 measured after overnight incubation by broth double-dilution method; format: functional; how it was run: as §1
# Enterococcus faecalis [41] = test: Antibacterial activity against Enterococcus faecalis ATCC 49533 measured after overnight incubation by broth double-dilution method; format: functional; how it was run: as §2
# Staphylococcus aureus [42] = test: Antibacterial activity against methicillin-resistant Staphylococcus aureus C2 measured after overnight incubation by broth double-dilution method; format: functional; how it was run: as §1
structure (smiles),measurement,setting,value
O=c1c2ccccc2[se]n1-c1ccccc1 [EBSELEN],MIC,Enterococcus,1 µg/mL
same,Activity,Staphylococcus aureus [1],Active
same,Activity,Staphylococcus aureus [2],Active
same,MIC,Staphylococcus aureus [3],1 µg/mL
same,MIC,Staphylococcus aureus [4],1 µg/mL
same,MIC,Staphylococcus aureus [5],2 µg/mL
same,MIC,Acinetobacter baumannii,15.6 µg/mL
same,MIC,Staphylococcus aureus [6],3.9 µg/mL
same,MIC,Staphylococcus aureus [7],2 µg/mL
same,MIC,Enterococcus faecium,0.5 µg/mL
same,MIC,[8],0.25 µg/mL
same,Activity,Staphylococcus aureus [9],Active
same,hemolysis at 1 h,[10],≤ 20%
same,MIC,Staphylococcus aureus [11],0.5 µg/mL
same,MIC,Staphylococcus aureus [12],3.9 µg/mL
same,MIC,Staphylococcus aureus [13],2 µg/mL
same,MIC,Staphylococcus aureus [14],1 µg/mL
same,Activity,[15],20%
same,MIC,Staphylococcus aureus [16],1 µg/mL
same,Activity,Staphylococcus aureus [17],60%
same,MIC,Staphylococcus aureus [18],≤ 0.25 µg/mL
same,MIC,Klebsiella pneumoniae,> 125 µg/mL
same,MIC,Enterobacter cloacae,> 125 µg/mL
same,MIC,Staphylococcus aureus [19],3.9 µg/mL
same,MIC,Escherichia coli,7.8 µg/mL
same,MIC,Staphylococcus aureus [20],2 µg/mL
same,MIC,[21],7.8 µg/mL
same,MIC,Staphylococcus aureus [22],1 µg/mL
same,MIC,Staphylococcus aureus [23],3.9 µg/mL
same,MIC,Pseudomonas aeruginosa,> 125 µg/mL
same,MIC,Staphylococcus aureus [24],7.8 µg/mL
same,MIC,Staphylococcus aureus [25],7.8 µg/mL
same,MIC,Enterococcus faecalis [26],0.5 µg/mL
same,MIC,[27],> 125 µg/mL
same,MIC,Listeria monocytogenes,1 µg/mL
same,Activity,Staphylococcus aureus [28],20%
same,MIC,Staphylococcus aureus [29],2 µg/mL
same,MIC,Staphylococcus aureus [30],2 µg/mL
same,MIC,Staphylococcus aureus [31],2 µg/mL
same,MIC,Staphylococcus aureus [32],3.9 µg/mL
same,MIC,Staphylococcus aureus [33],0.5 µg/mL
same,MIC,Staphylococcus aureus [34],1 µg/mL
same,MIC,Salmonella enterica,> 125 µg/mL
same,Activity,Staphylococcus aureus [35],Active
same,MIC,Staphylococcus aureus [36],1 µg/mL
same,MIC,Staphylococcus aureus [37],≤ 0.25 µg/mL
same,MIC,Staphylococcus aureus [38],2 µg/mL
same,Activity,[39],Non-Toxic
same,MIC,Staphylococcus aureus [40],0.5 µg/mL
same,MIC,Enterococcus faecalis [41],≤ 0.25 µg/mL
same,MIC,Staphylococcus aureus [42],1 µg/mL

# Source: ChEMBL document CHEMBL3864121, “Development of ebsulfur analogues as potent antibacterials against methicillin-resistant Staphylococcus aureus” (Bioorg Med Chem, 2016)
